Results: ChEMBL document CHEMBL5058577, “EUbOPEN Chemogenomics Library 2 (Multiplex)” (2022)

Tested on: HEK-293T
Experiment: Multiplex assay against HEK293T
Format: toxicity, cell-based
Settings: human
Outline: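 Imaging took place on a CQ1 microscope at 37°C and 5% CO2 once compound had been added to live cells stained at seeding with Hoechst33342, BioTracker Green Microtubule Cytoskeleton Dye, MitoTracker Red and Annexin V Alexa Fluor 680. CellPathfinder machine-learning gating classed cells as Hoechst high-intensity objects or normal cells, classed normal cells as having healthy, pyknosed or fragmented nuclei, and classed pyknosed cells as mitotic or apoptotic. Tubulin, mitochondrial-mass and membrane-permeability phenotypes are per cents of the healthy-nucleus cells.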

[1] = 12 h, 1 µM, compound concentration 1 uM, replicate 1
[2] = 12 h, 1 µM, compound concentration 1 uM, replicate 2
[3] = 12 h, 10 µM, compound concentration 10 uM, replicate 1
[4] = 12 h, 10 µM, compound concentration 10 uM, replicate 2
[5] = 24 h, 1 µM, compound concentration 1 uM, replicate 1
[6] = 24 h, 1 µM, compound concentration 1 uM, replicate 2
[7] = 24 h, 10 µM, compound concentration 10 uM, replicate 1
[8] = 24 h, 10 µM, compound concentration 10 uM, replicate 2
[9] = 48 h, 1 µM, compound concentration 1 uM, replicate 1
[10] = 48 h, 1 µM, compound concentration 1 uM, replicate 2
[11] = 48 h, 10 µM, compound concentration 10 uM, replicate 1
[12] = 48 h, 10 µM, compound concentration 10 uM, replicate 2

Question: Which “Population Apoptotic (%)” value [1] does the source give for `NCCc1cn(S(=O)(=O)c2c(Cl)nc3sccn23)c2ccccc12.O=C(O)C(=O)O` here?
Answer: 37%

Question: And the “Population Fragmented Nuclei (%)” value [1]?
Answer: 5%

Question: And the “Population Healthy Nuclei (%)” value [1]?
Answer: 83%

Question: What about the “Population Hoechst High Intensity Objects (%)” value [1] of the same compound?
Answer: 7%

Question: What about the “Population Membrane Permeable-Phenotype (%)” value [1] of the same compound?
Answer: 0%

Question: And the “Population Mitochondria Different-Phenotype (%)” value [1]?
Answer: 53%

Question: And the “Population Mitotic Cells (%)” value [1]?
Answer: 62%

Question: What about the “Population Normal (%)” value [1] of the same compound?
Answer: 92%

Question: What about the “Population Pyknosed Nuclei (%)” value [1] of the same compound?
Answer: 11%

Question: And the “Population Tubulin-Different-Phenotype (%)” value [1]?
Answer: 40%

Question: What about the “Total Cell Count” value [1] of the same compound?
Answer: 446

Question: And the “Population Apoptotic (%)” value [2]?
Answer: 52%

Question: And the “Population Fragmented Nuclei (%)” value [2]?
Answer: 8%

Question: What about the “Population Healthy Nuclei (%)” value [2] of the same compound?
Answer: 78%

Question: What about the “Population Hoechst High Intensity Objects (%)” value [2] of the same compound?
Answer: 8%

Question: What about the “Population Mitochondria Different-Phenotype (%)” value [2] of the same compound?
Answer: 66%

Question: And the “Population Mitotic Cells (%)” value [2]?
Answer: 47%

Question: And the “Population Normal (%)” value [2]?
Answer: 91%

Question: And the “Population Pyknosed Nuclei (%)” value [2]?
Answer: 13%

Question: And the “Population Tubulin-Different-Phenotype (%)” value [2]?
Answer: 34%

Question: What about the “Total Cell Count” value [2] of the same compound?
Answer: 316

Question: And the “Population Apoptotic (%)” value [3]?
Answer: 63%

Question: What about the “Population Fragmented Nuclei (%)” value [3] of the same compound?
Answer: 8%

Question: And the “Population Healthy Nuclei (%)” value [3]?
Answer: 49%

Question: And the “Population Hoechst High Intensity Objects (%)” value [3]?
Answer: 22%

Question: And the “Population Membrane Permeable-Phenotype (%)” value [3]?
Answer: 0%

Question: And the “Population Mitochondria Different-Phenotype (%)” value [3]?
Answer: 96%

Question: And the “Population Mitotic Cells (%)” value [3]?
Answer: 36%

Question: What about the “Population Normal (%)” value [3] of the same compound?
Answer: 77%

Question: What about the “Population Pyknosed Nuclei (%)” value [3] of the same compound?
Answer: 42%

Question: What about the “Population Tubulin-Different-Phenotype (%)” value [3] of the same compound?
Answer: 88%

Question: And the “Total Cell Count” value [3]?
Answer: 292

Question: And the “Population Apoptotic (%)” value [4]?
Answer: 64%

Question: What about the “Population Healthy Nuclei (%)” value [4] of the same compound?
Answer: 67%

Question: And the “Population Hoechst High Intensity Objects (%)” value [4]?
Answer: 25%

Question: And the “Population Mitochondria Different-Phenotype (%)” value [4]?
Answer: 97%

Question: What about the “Population Mitotic Cells (%)” value [4] of the same compound?
Answer: 35%

Question: And the “Population Normal (%)” value [4]?
Answer: 74%

Question: And the “Population Pyknosed Nuclei (%)” value [4]?
Answer: 23%

Question: And the “Population Tubulin-Different-Phenotype (%)” value [4]?
Answer: 82%

Question: What about the “Total Cell Count” value [4] of the same compound?
Answer: 209

Question: What about the “Population Apoptotic (%)” value [5] of the same compound?
Answer: 33%

Question: And the “Population Fragmented Nuclei (%)” value [5]?
Answer: 9%

Question: And the “Population Healthy Nuclei (%)” value [5]?
Answer: 79%

Question: And the “Population Hoechst High Intensity Objects (%)” value [5]?
Answer: 6%

Question: And the “Population Membrane Permeable-Phenotype (%)” value [5]?
Answer: 1%

Question: What about the “Population Mitochondria Different-Phenotype (%)” value [5] of the same compound?
Answer: 28%

Question: What about the “Population Mitotic Cells (%)” value [5] of the same compound?
Answer: 66%

Question: And the “Population Normal (%)” value [5]?
Answer: 93%

Question: And the “Population Pyknosed Nuclei (%)” value [5]?
Answer: 11%

Question: And the “Population Tubulin-Different-Phenotype (%)” value [5]?
Answer: 26%

Question: And the “Total Cell Count” value [5]?
Answer: 585

Question: What about the “Population Apoptotic (%)” value [6] of the same compound?
Answer: 41%

Question: What about the “Population Fragmented Nuclei (%)” value [6] of the same compound?
Answer: 12%

Question: What about the “Population Healthy Nuclei (%)” value [6] of the same compound?
Answer: 78%

Question: And the “Population Hoechst High Intensity Objects (%)” value [6]?
Answer: 4%

Question: And the “Population Mitochondria Different-Phenotype (%)” value [6]?
Answer: 46%

Question: What about the “Population Mitotic Cells (%)” value [6] of the same compound?
Answer: 58%

Question: What about the “Population Normal (%)” value [6] of the same compound?
Answer: 95%

Question: And the “Population Pyknosed Nuclei (%)” value [6]?
Answer: 8%

Question: What about the “Population Tubulin-Different-Phenotype (%)” value [6] of the same compound?
Answer: 19%

Question: And the “Total Cell Count” value [6]?
Answer: 438

Question: What about the “Population Apoptotic (%)” value [7] of the same compound?
Answer: 74%

Question: And the “Population Fragmented Nuclei (%)” value [7]?
Answer: 14%

Question: What about the “Population Healthy Nuclei (%)” value [7] of the same compound?
Answer: 37%

Question: What about the “Population Hoechst High Intensity Objects (%)” value [7] of the same compound?
Answer: 34%

Question: What about the “Population Membrane Permeable-Phenotype (%)” value [7] of the same compound?
Answer: 2%

Question: What about the “Population Mitochondria Different-Phenotype (%)” value [7] of the same compound?
Answer: 83%

Question: And the “Population Mitotic Cells (%)” value [7]?
Answer: 25%

Question: And the “Population Normal (%)” value [7]?
Answer: 65%

Question: What about the “Population Pyknosed Nuclei (%)” value [7] of the same compound?
Answer: 48%

Question: And the “Population Tubulin-Different-Phenotype (%)” value [7]?
Answer: 44%

Question: What about the “Total Cell Count” value [7] of the same compound?
Answer: 310

Question: And the “Population Apoptotic (%)” value [8]?
Answer: 75%

Question: And the “Population Healthy Nuclei (%)” value [8]?
Answer: 62%

Question: What about the “Population Mitochondria Different-Phenotype (%)” value [8] of the same compound?
Answer: 95%

Question: And the “Population Mitotic Cells (%)” value [8]?
Answer: 24%

Question: And the “Population Pyknosed Nuclei (%)” value [8]?
Answer: 22%

Question: What about the “Population Tubulin-Different-Phenotype (%)” value [8] of the same compound?
Answer: 76%

Question: And the “Total Cell Count” value [8]?
Answer: 195

Question: And the “Population Apoptotic (%)” value [9]?
Answer: 23%

Question: What about the “Population Fragmented Nuclei (%)” value [9] of the same compound?
Answer: 16%

Question: And the “Population Healthy Nuclei (%)” value [9]?
Answer: 77%

Question: What about the “Population Hoechst High Intensity Objects (%)” value [9] of the same compound?
Answer: 3%

Question: And the “Population Membrane Permeable-Phenotype (%)” value [9]?
Answer: 0%

Question: What about the “Population Mitochondria Different-Phenotype (%)” value [9] of the same compound?
Answer: 22%

Question: What about the “Population Mitotic Cells (%)” value [9] of the same compound?
Answer: 76%

Question: And the “Population Normal (%)” value [9]?
Answer: 96%

Question: And the “Population Pyknosed Nuclei (%)” value [9]?
Answer: 6%

Question: What about the “Population Tubulin-Different-Phenotype (%)” value [9] of the same compound?
Answer: 19%

Question: What about the “Total Cell Count” value [9] of the same compound?
Answer: 972

Question: What about the “Population Apoptotic (%)” value [10] of the same compound?
Answer: 47%

Question: And the “Population Fragmented Nuclei (%)” value [10]?
Answer: 12%

Question: What about the “Population Healthy Nuclei (%)” value [10] of the same compound?
Answer: 82%

Question: And the “Population Hoechst High Intensity Objects (%)” value [10]?
Answer: 5%

Question: What about the “Population Membrane Permeable-Phenotype (%)” value [10] of the same compound?
Answer: 1%

Question: And the “Population Mitochondria Different-Phenotype (%)” value [10]?
Answer: 23%

Question: What about the “Population Mitotic Cells (%)” value [10] of the same compound?
Answer: 52%

Question: What about the “Population Normal (%)” value [10] of the same compound?
Answer: 94%

Question: And the “Population Pyknosed Nuclei (%)” value [10]?
Answer: 5%

Question: And the “Population Tubulin-Different-Phenotype (%)” value [10]?
Answer: 14%

Question: What about the “Total Cell Count” value [10] of the same compound?
Answer: 678

Question: What about the “Population Apoptotic (%)” value [11] of the same compound?
Answer: 53%

Question: What about the “Population Fragmented Nuclei (%)” value [11] of the same compound?
Answer: 27%

Question: And the “Population Healthy Nuclei (%)” value [11]?
Answer: 24%

Question: What about the “Population Hoechst High Intensity Objects (%)” value [11] of the same compound?
Answer: 62%

Question: And the “Population Membrane Permeable-Phenotype (%)” value [11]?
Answer: 11%

Question: What about the “Population Mitochondria Different-Phenotype (%)” value [11] of the same compound?
Answer: 74%

Question: What about the “Population Mitotic Cells (%)” value [11] of the same compound?
Answer: 46%

Question: And the “Population Normal (%)” value [11]?
Answer: 37%

Question: What about the “Population Pyknosed Nuclei (%)” value [11] of the same compound?
Answer: 47%

Question: And the “Population Tubulin-Different-Phenotype (%)” value [11]?
Answer: 55%

Question: What about the “Total Cell Count” value [11] of the same compound?
Answer: 294

Question: And the “Population Apoptotic (%)” value [12]?
Answer: 78%

Question: And the “Population Fragmented Nuclei (%)” value [12]?
Answer: 19%

Question: And the “Population Healthy Nuclei (%)” value [12]?
Answer: 47%

Question: What about the “Population Hoechst High Intensity Objects (%)” value [12] of the same compound?
Answer: 47%

Question: And the “Population Membrane Permeable-Phenotype (%)” value [12]?
Answer: 1%

Question: What about the “Population Mitochondria Different-Phenotype (%)” value [12] of the same compound?
Answer: 75%

Question: And the “Population Mitotic Cells (%)” value [12]?
Answer: 21%

Question: And the “Population Normal (%)” value [12]?
Answer: 52%

Question: What about the “Population Pyknosed Nuclei (%)” value [12] of the same compound?
Answer: 33%

Question: And the “Population Tubulin-Different-Phenotype (%)” value [12]?
Answer: 52%

Question: What about the “Total Cell Count” value [12] of the same compound?
Answer: 212
